Screening results deposited in PubChem by The Scripps Research Institute Molecular Screening Center.
Rows were chosen to be rich in hits. Some 1.8% of all compounds tested hit in one or more screens of this group.
EphB4 antag = EphB4-ephrin-B2 interaction antagonism; EphB4 LBD / TNYL-RAW-Alexa532 peptide, fluorescence polarization; inhibition, % at 7 µM; 97,000 compounds, 0.15% hits;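 active = inhibition above the screen-wide mean inhibition plus 3 SD, cut at about 15% in these data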
S1P2 blocker = S1P2 (human) receptor antagonism; 97,000 compounds, 0.21% hits; AID 736; inhibition, % at 5 µM; cell-based S1P2 antagonist assay, inhibition at 5 uM; O95136; in the data active = inhibition above about 45%;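 note: CRE beta-lactamase reporter cells expressing human S1P2 stimulated with S1P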
Target sequence (O95136 whole entry, looked up): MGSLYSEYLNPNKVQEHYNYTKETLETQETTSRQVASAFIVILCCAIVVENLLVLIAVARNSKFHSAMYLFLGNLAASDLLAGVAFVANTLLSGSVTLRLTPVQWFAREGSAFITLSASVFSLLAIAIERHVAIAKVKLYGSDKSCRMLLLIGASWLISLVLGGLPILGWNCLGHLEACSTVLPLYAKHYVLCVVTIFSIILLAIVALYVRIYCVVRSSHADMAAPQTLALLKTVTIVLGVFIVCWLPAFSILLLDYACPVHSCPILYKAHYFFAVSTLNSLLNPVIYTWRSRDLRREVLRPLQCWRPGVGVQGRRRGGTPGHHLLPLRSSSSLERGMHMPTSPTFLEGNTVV
GALR2 blocker = antagonists of human galanin receptor 2 (GALR2); 140,000 compounds, 0.39% hits; GALR2-expressing cells, antagonist mode; O43603; AID 828; inhibition, % at 4 µM;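 note: cells stimulated with galanin 1-16 at roughly its EC80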
Rev-RRE block = HIV Rev-RRE protein-RNA interaction inhibition | inhibition, % at 8 µM | Rev peptide-RRE RNA binding, FRET | 97,000 compounds, 0.79% hits | P05866 | AID 704;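 active = inhibition above the screen-wide mean plus 3 SD, cut at about 35% in these data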
Target sequence (P05866 whole entry, looked up): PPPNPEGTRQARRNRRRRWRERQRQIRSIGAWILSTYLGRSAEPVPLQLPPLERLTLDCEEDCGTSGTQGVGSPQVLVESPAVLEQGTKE
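Test system: Cy5-tagged RRE RNA duplex with fluorescein-tagged Rev peptide; Probe or stimulus: labelled Rev peptide; Schedule: 5 min preincubation and 15 min binding, 25 °C; Signal: FRET fluorescence readout; Evaluation: % inhibition from 671/540 nm acceptor-to-donor ratio, scaled between controls; Control set: DMSO and neomycin B.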
S1P2 agonist = agonists of human S1P2 receptor. activation, % at 4.5 µM. S1P2-expressing cell line, agonist reporter read-out. O95136. 97,000 compounds, 0.46% hits; in the data active = activation above about 16%
GALR2 ag = activates the human galanin receptor 2; GALR2-expressing cells, agonist activation read-out; activation, % (test concentration not listed); 140,000 compounds, 0.48% hits; AID 803; in the data active = activation above about 5%, passing the limit was not always enough
GALR2 blk conf = GALR2 (human) antagonism confirmed | shares compounds with GALR2 blocker | GALR2-expressing cells, antagonist mode, inhibition | inhibition, % at 4 µM | 480 compounds, 60% hits | AID 866;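 note: cells stimulated with galanin at about its EC80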
BLA inh counter = counter-screen for GALR2 antagonists: beta-lactamase reporter inhibitors; shares compounds with GALR2 blocker; inhibition, % at 4.2 µM; AID 867; 480 compounds, 36% hits; CHO NFAT-BLA reporter, beta-lactamase FRET, thapsigargin-stimulated;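 active = inhibition above the mean inhibition across tested compounds plus 3 SD, cut at about 27% in these data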
Numbers stand for hits; n = inactive; x = no result shown; [ ] = another dose, or the depositor's remark. Cut-off read from the data, not from the text of the source, unless noted: active = inhibition above about 27%; inactive = the rest.

SMILES	EphB4 antag	S1P2 blocker	GALR2 blocker	Rev-RRE block	S1P2 agonist	GALR2 ag	GALR2 blk conf	BLA inh counter
COc1ccccc1C(=O)NCCCN1CCCC1=O	n	n	n	n	n	n	x	x
Oc1oc(-c2ccccc2)nc1C=Nc1ccccc1	n	n	n	n	n	n	x	x
COc1ccc(CCNc2c(C)c(C)nc3ncnn23)cc1	n	69	31	n	n	n	39	n
COC(=O)CSC1=C(C#N)C(c2ccc3c(c2)OCO3)C2=C(CCCC2=O)N1 (centres undefined)	n	n	n	n	n	n	x	x
O=C(COC(=O)c1ccccc1C(=O)c1ccc(Cl)cc1)NC(c1ccccc1)c1ccccc1	x	x	n	x	x	n	x	x
COC(=O)C1=C(C)OC(N)=C(C#N)C1c1ccccc1 (centres undefined)	n	n	n	n	n	n	x	x
Cc1ccccc1-n1c(C)cc(/C=N/Nc2ccc([N+](=O)[O-])cn2)c1C	n	n	n	n	n	n	x	x
O=C(CN(CC1CCCO1)C(=O)CCC(=O)Nc1ccccn1)NCc1ccccc1 (centres undefined)	n	n	30	n	n	n	n	n
Cc1ccc2c(Cl)c(C(=O)Nc3cc(C)on3)sc2c1	n	n	29	n	n	n	n	n
Cc1cccc(-n2nc(C(=O)c3ccco3)cc(-c3nc4ccccc4[nH]3)c2=N)c1	x	x	n	x	x	n	x	x
O=C(NC(Nc1nc2ccc([N+](=O)[O-])cc2s1)(C(F)(F)F)C(F)(F)F)c1ccccc1Cl	x	x	96	x	x	n	94	91
O=c1c(O)c(-c2cccs2)oc2ccc(Cl)cc12	n	n	33	102[fluorescence artefact?]	n	n	32	42
O=C(C1=NN(c2ccccc2)C2C(=O)N(c3ccccc3Cl)C(=O)C12)c1ccccc1 (centres undefined)	x	x	29	x	x	n	n	42
CC(NC(=O)Nc1nnc(C(F)(F)F)s1)(C(F)(F)F)C(F)(F)F	n	n	38	n	n	n	n	n
CCOC(=O)c1ccc(N2C(=O)CC(N3CCC(O)(c4ccc(Br)cc4)CC3)C2=O)cc1 (centres undefined)	n	46	30	n	n	n	40	n
CN(C)CCNc1oc(/C=C/c2ccccc2)nc1C#N	x	x	n	x	x	n	x	x
CCOC(=O)NC1(C(F)(F)F)NC(=O)N(c2ccc(F)cc2)C1=O (centres undefined)	x	x	n	x	x	n	x	x
O=C1Nc2ccccc2/C1=N\c1sc2c(c1C(=O)Nc1ccccc1)CCCC2	n	n	29	n	n	n	n	n
Cc1ccc(C(=O)Nc2ccc([N+](=O)[O-])cn2)o1	x	x	n	x	x	n	x	x
COc1cc(NC(=O)CSc2nc3c(C)ccc(C)c3cc2C)c(C(=O)O)cc1OC	x	x	n	x	x	n	x	x
Cn1nnnc1SCC(=O)N1c2ccccc2Sc2ccccc21	n	n	n	n	n	n	x	x
CC(=O)c1ccc(OC(C)C)c(Cc2c(O)nc(N)[nH]c2=O)c1	x	x	n	x	x	n	x	x
CCOC(=O)c1c(C)nc2sc(C(=O)Nc3ccc(OC)cc3)c(N)c2c1-c1ccc(OC)cc1	n	n	n	n	n	n	x	x
Cc1ccc(-c2oc3ccccc3c(=O)c2O)cc1	x	x	n	x	x	n	x	x
CCCCCOc1ccc(Br)cc1CSC(=N)N	x	x	33	x	x	n	38	77
SMILES	EphB4 antag	S1P2 blocker	GALR2 blocker	Rev-RRE block	S1P2 agonist	GALR2 ag	GALR2 blk conf	BLA inh counter
COc1ccc(COc2ccsc2C(=O)Nc2ccc(Cl)cc2)cc1	n	n	52	n	n	n	n	n
Cc1sc2ncnc(NCc3ccccc3)c2c1C	n	n	29	n	n	n	n	n
CCOc1ccc(C2C(C(=O)OC)=CN(CCOC)C=C2C(=O)OC)cc1	x	x	n	x	x	n	x	x
CCc1cc2c(=O)c(-c3ccc4c(c3)OCCO4)c(C)oc2cc1OS(C)(=O)=O	x	x	n	x	x	n	x	x
COc1ccc(NC(=O)/C(Cl)=C(/Cl)S(=O)(=O)Cc2ccc(C)cc2)cn1	n	90	78	n	n	n	93	95
COc1ccc(/C=N/NC(=O)C(N)=O)c(OC)c1OC	x	x	27	x	x	n	n	n
NC(=O)c1ccccc1NC(=O)Nc1cccc(Cl)c1Cl	x	x	53	x	x	n	69	33
COc1ccc(C2C(C(C)=O)=C(C)N=c3s/c(=C\c4ccco4)c(=O)n32)c(OC)c1 (centres undefined)	n	n	n	n	n	n	x	x
CC(=O)Nc1nc2n(n1)C(c1ccccc1)C=C(c1ccccc1)N2 (centres undefined)	n	n	n	n	n	n	x	x
COC(=O)[C@@]1(Cc2ccc(OC)cc2)[C@H]2c3cc(C(=O)N4CCCC4)n(CCc4c[nH]c5ccc(O)cc45)c3C[C@H]2CN1C(=O)c1ccccc1	x	x	n	x	x	n	x	x
Cc1ccc(C(=O)O)cc1-c1ccc(/C=C2/NC(=O)N(c3ccccc3)C2=O)o1	n	n	n	n	n	n	x	x
CN(C)[C@@H]1CCC[C@@H]1OC(=O)C(c1ccccc1)c1ccccc1	x	x	n	x	x	n	x	x
COc1ccc(C(=O)N(c2ccccc2)C2C=CS(=O)(=O)C2)cc1 (centres undefined)	n	n	30	n	n	n	n	n
Cc1cc(Nc2cccc(Cl)c2)nc(NCc2ccccc2)n1	x	x	31	x	x	n	51	n
CC(C)CNC(=O)COC(=O)c1c2c(nc3ccccc13)/C(=C/c1cccs1)CC2	x	x	31	x	x	n	38	44
NNC(=O)C1CC1c1ccc(Cl)cc1 (centres undefined)	x	x	n	x	x	n	x	x
COc1ccccc1C1C=C(c2ccc(Cl)cc2)Nc2nc(NS(C)(=O)=O)nn21 (centres undefined)	n	n	n	n	n	n	x	x
COc1ccc2oc3cc(C)[n+]([O-])c(-c4ccc(Cl)cc4)c3c2c1	x	x	n	x	x	n	x	x
CCCN(CCC)CC(O)Cn1cc(/C=C/C(=O)c2cccs2)c2ccccc21 (centres undefined)	x	x	53	x	x	n	32	44
CN(/N=C/c1ccc(O)cc1O)c1nc(-c2ccccc2)cc(-c2ccccc2)n1	x	x	n	x	x	n	x	x
O=C(CSc1nncs1)N1c2ccccc2Sc2ccccc21	x	x	29	x	x	n	n	n
CCCOc1ccccc1C1NC(=O)NC(C)=C1C(=O)OCCOCC (centres undefined)	n	n	n	n	n	n	x	x
CCN(CC)S(=O)(=O)c1ccc(Cl)c(NC(=O)COC(=O)/C=C/c2ccc(O)c(OC)c2)c1	x	x	n	x	x	n	x	x
CCN(CC(=O)Nc1ccccc1OC)C(=O)COc1ccc2ccccc2c1	x	x	n	x	x	n	x	x
COc1ccc(CC(=O)Nc2cccc(S(=O)(=O)N3CCCCCC3)c2)cc1OC	x	x	28	x	x	n	n	n
CSc1ncccc1C(=O)Nc1nc2c(C)cccc2s1	x	x	29	x	x	n	28	n
O=C(OCCN1C(=O)c2cccc3c(N4CCOCC4)ccc(c23)C1=O)c1ccccc1Cl	x	x	33	x	x	n	34	46
COc1ccc(-c2nc3ccccn3c2NCc2ccc3c(c2)OCO3)cc1	n	n	n	n	n	n	x	x
FC(F)(F)c1ccc(Oc2ccc3cc(Br)ccc3c2)nc1	x	x	n	x	x	n	x	x
